Data from article PMC3625064 (Molecular cell, 2012).
Entries after “also recorded” stand apart in the source; their conditions may differ. No end group written: not given here.

T1: LSD2 (Homo sapiens, UniProt Q8NB78)
T1 sequence (Q8NB78 1-822): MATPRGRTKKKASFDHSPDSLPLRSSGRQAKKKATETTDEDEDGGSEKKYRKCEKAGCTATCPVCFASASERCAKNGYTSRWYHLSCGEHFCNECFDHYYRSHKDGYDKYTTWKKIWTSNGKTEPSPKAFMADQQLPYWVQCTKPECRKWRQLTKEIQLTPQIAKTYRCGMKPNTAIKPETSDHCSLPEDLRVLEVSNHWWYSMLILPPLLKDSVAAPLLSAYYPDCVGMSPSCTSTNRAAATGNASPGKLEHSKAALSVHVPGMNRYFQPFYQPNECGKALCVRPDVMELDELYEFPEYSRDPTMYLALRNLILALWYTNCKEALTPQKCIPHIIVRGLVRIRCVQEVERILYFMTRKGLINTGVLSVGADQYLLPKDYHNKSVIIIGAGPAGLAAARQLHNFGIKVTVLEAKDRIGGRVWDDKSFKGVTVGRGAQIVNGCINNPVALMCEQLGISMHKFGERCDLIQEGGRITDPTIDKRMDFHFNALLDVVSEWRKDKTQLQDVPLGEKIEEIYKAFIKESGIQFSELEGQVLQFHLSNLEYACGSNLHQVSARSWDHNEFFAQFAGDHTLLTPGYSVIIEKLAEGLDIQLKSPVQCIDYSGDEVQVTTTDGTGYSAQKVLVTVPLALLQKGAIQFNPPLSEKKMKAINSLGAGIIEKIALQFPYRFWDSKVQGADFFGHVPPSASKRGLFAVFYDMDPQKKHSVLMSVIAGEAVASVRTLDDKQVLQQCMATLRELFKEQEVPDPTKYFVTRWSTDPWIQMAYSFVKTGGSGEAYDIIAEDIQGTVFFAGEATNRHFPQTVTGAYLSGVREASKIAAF

T2: recombinant hexa-His-tagged LSD2 (human, UniProt Q8NB78 1-822)
T2 sequence (looked up): T1 sequence (Q8NB78 1-822)

B1: GST-tagged wild-type NPAC (natural protein, UniProt Q49A26 1-553, looked up)
chain: MAAVSLRLGDLVWGKLGRYPPWPGKIVNPPKDLKKPRGKKCFFVKFFGTEDHAWIKVEQLKPYHAHKEEMIKINKGKRFQQAVDAVEEFLRRAKGKDQTSSHNSSDDKNRRNSSEERSRPNSGDEKRKLSLSEGKVKKNMGEGKKRVSSGSSERGSKSPLKRAQEQSPRKRGRPPKDEKDLTIPESSTVKGMMAGPMAAFKWQPTASEPVKDADPHFHHFLLSQTEKPAVCYQAITKKLKICEEETGSTSIQAADSTAVNGSITPTDKKIGFLGLGLMGSGIVSNLLKMGHTVTVWNRTAEKCDLFIQEGARLGRTPAEVVSTCDITFACVSDPKAAKDLVLGPSGVLQGIRPGKCYVDMSTVDADTVTELAQVIVSRGGRFLEAPVSGNQQLSNDGMLVILAAGDRGLYEDCSSCFQAMGKTSFFLGEVGNAAKMMLIVNMVQGSFMATIAEGLTLAQVTGQSQQTLLDILNQGQLASIFLDQKCQNILQGNFKPDFYLKYIQKDLRLAIALGDAVNHPTPMAAAANEVYKRAKALDQSDNDMSAVYRAYIH
B2: GST-NP.d2 (NPAC residues 1–252) (domain or fragment, UniProt Q49A26 1-252, looked up)
chain: MAAVSLRLGDLVWGKLGRYPPWPGKIVNPPKDLKKPRGKKCFFVKFFGTEDHAWIKVEQLKPYHAHKEEMIKINKGKRFQQAVDAVEEFLRRAKGKDQTSSHNSSDDKNRRNSSEERSRPNSGDEKRKLSLSEGKVKKNMGEGKKRVSSGSSERGSKSPLKRAQEQSPRKRGRPPKDEKDLTIPESSTVKGMMAGPMAAFKWQPTASEPVKDADPHFHHFLLSQTEKPAVCYQAITKKLKICEEETGSTSIQ
B3: GST-NP.d3 (NPAC residues 152–252, linker region) (domain or fragment, UniProt Q49A26 152-252, looked up)
chain: SERGSKSPLKRAQEQSPRKRGRPPKDEKDLTIPESSTVKGMMAGPMAAFKWQPTASEPVKDADPHFHHFLLSQTEKPAVCYQAITKKLKICEEETGSTSIQ
B4: GST-NP.d4 (NPAC residues 152–553) (domain or fragment, UniProt Q49A26 152-553, looked up)
chain: SERGSKSPLKRAQEQSPRKRGRPPKDEKDLTIPESSTVKGMMAGPMAAFKWQPTASEPVKDADPHFHHFLLSQTEKPAVCYQAITKKLKICEEETGSTSIQAADSTAVNGSITPTDKKIGFLGLGLMGSGIVSNLLKMGHTVTVWNRTAEKCDLFIQEGARLGRTPAEVVSTCDITFACVSDPKAAKDLVLGPSGVLQGIRPGKCYVDMSTVDADTVTELAQVIVSRGGRFLEAPVSGNQQLSNDGMLVILAAGDRGLYEDCSSCFQAMGKTSFFLGEVGNAAKMMLIVNMVQGSFMATIAEGLTLAQVTGQSQQTLLDILNQGQLASIFLDQKCQNILQGNFKPDFYLKYIQKDLRLAIALGDAVNHPTPMAAAANEVYKRAKALDQSDNDMSAVYRAYIH
B5: GST-NP.d8 (NPAC residues 188–252) (domain or fragment, UniProt Q49A26 188-252, looked up)
chain: TVKGMMAGPMAAFKWQPTASEPVKDADPHFHHFLLSQTEKPAVCYQAITKKLKICEEETGSTSIQ
B6: NP.d2: truncation protein containing the linker region, residues 1–252; GST-tagged (protein)
chain: B2 chain
modifications: left off: GST, end not stated, kept
B7: NP.d4: truncation protein containing the linker region, residues 152–553; GST-tagged (protein)
chain: B4 chain
modifications: left off: GST, end not stated, kept
B8: NP.d1: PWWP domain, residues 1–150; GST-tagged (protein)
chain: MAAVSLRLGDLVWGKLGRYPPWPGKIVNPPKDLKKPRGKKCFFVKFFGTEDHAWIKVEQLKPYHAHKEEMIKINKGKRFQQAVDAVEEFLRRAKGKDQTSSHNSSDDKNRRNSSEERSRPNSGDEKRKLSLSEGKVKKNMGEGKKRVSSG
modifications: left off: GST, end not stated, kept
B9: NP.d5: dehydrogenase domain, residues 262–553; GST-tagged (protein)
chain: SITPTDKKIGFLGLGLMGSGIVSNLLKMGHTVTVWNRTAEKCDLFIQEGARLGRTPAEVVSTCDITFACVSDPKAAKDLVLGPSGVLQGIRPGKCYVDMSTVDADTVTELAQVIVSRGGRFLEAPVSGNQQLSNDGMLVILAAGDRGLYEDCSSCFQAMGKTSFFLGEVGNAAKMMLIVNMVQGSFMATIAEGLTLAQVTGQSQQTLLDILNQGQLASIFLDQKCQNILQGNFKPDFYLKYIQKDLRLAIALGDAVNHPTPMAAAANEVYKRAKALDQSDNDMSAVYRAYIH
modifications: left off: GST, end not stated, kept
B10: NP.d6: deletion of the linker region (residues 152–252); GST-tagged (protein)
chain: MAAVSLRLGDLVWGKLGRYPPWPGKIVNPPKDLKKPRGKKCFFVKFFGTEDHAWIKVEQLKPYHAHKEEMIKINKGKRFQQAVDAVEEFLRRAKGKDQTSSHNSSDDKNRRNSSEERSRPNSGDEKRKLSLSEGKVKKNMGEGKKRVSSGSAADSTAVNGSITPTDKKIGFLGLGLMGSGIVSNLLKMGHTVTVWNRTAEKCDLFIQEGARLGRTPAEVVSTCDITFACVSDPKAAKDLVLGPSGVLQGIRPGKCYVDMSTVDADTVTELAQVIVSRGGRFLEAPVSGNQQLSNDGMLVILAAGDRGLYEDCSSCFQAMGKTSFFLGEVGNAAKMMLIVNMVQGSFMATIAEGLTLAQVTGQSQQTLLDILNQGQLASIFLDQKCQNILQGNFKPDFYLKYIQKDLRLAIALGDAVNHPTPMAAAANEVYKRAKALDQSDNDMSAVYRAYIH
modifications: left off: GST, end not stated, kept
B11: NP.d9: deletion of amino acids 214–222 from NP.d3 (protein)
chain: SERGSKSPLKRAQEQSPRKRGRPPKDEKDLTIPESSTVKGMMAGPMAAFKWQPTASEPVKDASQTEKPAVCYQAITKKLKICEEETGSTSIQ
modifications: left off: GST, end not stated, kept
B12: NP.d8: residues 188–252 (protein)
chain: B5 chain
modifications: left off: GST, end not stated, kept

Molecular target: T1, LSD2
Assay: H3K4me2 peptide
Format: biochemical
Details: 50 μM H3K4me2 peptide (1–21), 50 mM Tris-HCl pH 8.5, 50 mM KCl, 5 mM MgCl2, 5% glycerol, 37°C, 30 min; MALDI-TOF MS
Procedure, shortened: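 Purified LSD2, full-length or truncated (residues 51–822), incubated with NPAC-derived peptides or proteins and 50 μM H3K4me2 peptide (residues 1–21, >95% pure by HPLC and MS) in 50 mM Tris-HCl pH 8.5, 50 mM KCl, 5 mM MgCl2, 5% glycerol, 37°C, 30 min. Products desalted on C18 tips; MALDI-TOF MS at constant laser intensity across samples.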

| Molecule | cofactor activity for LSD2 with H3K4me2 peptide (residues 1–21) as substrate |
| --- | --- |
| DPHAHHFLLSQT [NP.M6] | but not the F217A mutant, can stimulate LSD2-mediated demethylation of H3K4me2 peptides; also recorded: These results were further confirmed in demethylation assays using H3K4me2 peptide substrate (residues 1–21) |

Molecular target: T2, recombinant hexa-His-tagged LSD2
Assay: pull-down
Details: not given

| Molecule | binding result |
| --- | --- |
| B1 | binds |
| B2 | binds |
| B3 | binds |
| B4 | binds |
| B5 | binds |

Molecular target: T1, LSD2
Assay: GST pull-down of His-LSD2
Format: binding
Details: GST pull-down of purified His-LSD2; SDS-PAGE, Coomassie blue staining
Procedure, shortened: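 GST and GST-tagged wild-type or mutant NPAC proteins (linker-region and binding-site mutants) were used to pull down purified His-LSD2. His-LSD2 in input and bound fractions was resolved by SDS-PAGE and stained with Coomassie blue.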

| Molecule | LSD2 binding / interaction |
| --- | --- |
| NP.d7: residues 152–186, containing the AT-hook motif (SERGSKSPLKRAQEQSPRKRGRPPKDEKDLTIPES; also: GST fusion, end not given here) | but not NP.d7 (residues 152–186, containing the AT-hook motif, lane 4), was sufficient for LSD2 interaction |
| B6 | capable of directly interacting with LSD2; also recorded: did not adversely affect LSD2 binding |
| B7 | capable of directly interacting with LSD2; also recorded: did not adversely affect LSD2 binding |
| B8 | Neither the PWWP domain (NP.d1) nor the dehydrogenase domain (NP.d5) interacted with LSD2 |
| B9 | Neither the PWWP domain (NP.d1) nor the dehydrogenase domain (NP.d5) interacted with LSD2 |
| B10 | abolished NPAC-LSD2 interaction |
| B11 | completely abolished LSD2 binding |
| B12 | sufficient for LSD2 interaction |
